An excerpt weighted towards active compounds, which were near 5.9% of everything screened.
Pf Dd2 growth – blocks growth of Plasmodium falciparum Dd2 parasites; 94,000 compounds, 2.3% hits; P. falciparum Dd2 growth, SYBR Green, 72 h; active compounds read low; AID 1159554; activity change, % at 10 µM; in the data active means activity change below about -80%
KDM4C inh – blocks human GASC-1 (KDM4C) demethylase activity | 96,000 compounds, 0.15% hits | Q9H3R0 | inhibition, % at 12.5 µM | GST-KDM4C 2-372, H3K9me3 peptide, LANCE TR-FRET | AID 720574;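 active means mean replicate inhibition above about 25%, with at least 55% of replicates also reaching it, limit read from the data, passing the limit was not always enough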
Target sequence (Q9H3R0 2-372 limits assumed): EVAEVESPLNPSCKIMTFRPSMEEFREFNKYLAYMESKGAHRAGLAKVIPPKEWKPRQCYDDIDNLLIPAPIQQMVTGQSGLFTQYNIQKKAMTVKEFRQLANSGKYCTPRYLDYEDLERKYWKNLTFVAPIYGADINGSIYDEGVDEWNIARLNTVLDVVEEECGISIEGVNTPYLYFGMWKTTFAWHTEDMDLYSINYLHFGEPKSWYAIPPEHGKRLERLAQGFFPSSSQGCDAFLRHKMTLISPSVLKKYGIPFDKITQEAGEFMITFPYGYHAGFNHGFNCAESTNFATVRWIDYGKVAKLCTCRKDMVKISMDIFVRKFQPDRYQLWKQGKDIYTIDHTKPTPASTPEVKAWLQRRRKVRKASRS
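Assay system: GST-GASC-1 enzyme fragment 2-372 | Amount: 10 nM enzyme | Medium: HEPES buffer, pH 7.5, plus ascorbate | Reagent: H3K9me3 peptide substrate, Fe(II), 2-oxoglutarate | Doses: Single-point compound screen | Incubation: 30 min demethylation and 1 h detection at room temperature | Measured by: LANCE TR-FRET, excitation 340 nm, emissions 618 and 671 nm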
IDH1 mut inh – inhibitors of human IDH1 R132H; IDH1 R132H reductase, diaphorase/resazurin fluorescence, 60 min; 70,000 compounds, 0.18% hits; inhibition, % at 10 µM; O75874; in the data active means inhibition above about 34%;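 further: 0% = DMSO and 100% = no enzyme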
Tcruzi prolif – inhibitors of T. cruzi proliferation; T. cruzi beta-gal in NIH3T3, GalScreen luminescence, 90 h; inhibition, % at 8.34 µM; 77,000 compounds, 5.9% hits; AID 624255;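 active means mean inhibition above about 93%, with at least 55% of replicates each passing it, limit read from the data, passing the limit was not always enough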
* marks the source's active call; other numbers are inactive results; . = no result shown; ! = not confirmed by another sample.

SMILES	Pf Dd2 growth	KDM4C inh	IDH1 mut inh	Tcruzi prolif
COc1ccc(NC(=O)Nc2ccc3c(c2)C(=O)N([C@H](C)CO)C[C@@H](C)[C@@H](CN(C)S(=O)(=O)c2ccc(OC)cc2)O3)cc1	24	3	-1	16
CNC[C@H]1OCCCC[C@H](C)Oc2ccc(NC(=O)Nc3ccc4c(c3)OCO4)cc2C(=O)N([C@H](C)CO)C[C@@H]1C	19	-1	.	41
COc1ccc(NC(=O)Nc2ccc3c(c2)C(=O)N([C@@H](C)CO)C[C@H](C)[C@@H](CN(C)Cc2ccc(C(F)(F)F)cc2)OCCCC[C@@H](C)O3)cc1	-91*	-2	.	66
C[C@@H]1CCCCO[C@@H](CN(C)C(=O)Nc2cccc3ccccc23)[C@H](C)CN([C@@H](C)CO)C(=O)c2cc(NC(=O)c3ccncc3)ccc2O1	-73	-1	0	32
COCC(=O)N1CC2(C1)CN(Cc1ccccc1F)[C@H](CO)c1[nH]c3cc(OC)ccc3c12	-88*	-1	.	.
O=C(C[C@@H]1C[C@H]2c3cc(NS(=O)(=O)c4ccc(F)cc4)ccc3O[C@H]2[C@@H](CO)O1)NCc1ccc(-c2ccccc2)cc1	-18	-7	0	92
C[C@H](CO)N1C[C@H](C)[C@H](CN(C)CC2CCCCC2)Oc2ccc(NC(=O)Cc3ccccc3)cc2C1=O	-3	2	.	46
COc1ccccc1NC(=O)N(C)C[C@@H]1OCc2ccccc2-c2ccccc2C(=O)N([C@@H](C)CO)C[C@H]1C	-86*	3	.	44
Cc1cc(C)n2nc(SCC(=O)Nc3cccc([N+](=O)[O-])c3)nc2n1	.	.	0	.
Cc1ccccc1N(CC(=O)Nc1cccc2ccccc12)S(C)(=O)=O	.	.	0	.
COc1ccc2c3c(n(C)c2c1)[C@H](CO)N(C(=O)C1CC1)CC31CCN(C)CC1	-86*	-1	.	.
C[C@H]1CN([C@@H](C)CO)S(=O)(=O)c2ccc(-c3ccccc3)cc2O[C@@H]1CN(C)Cc1cccnc1	-34	-3	.	116*
C[C@H]1CN([C@@H](C)CO)C(=O)c2c(c3ccccc3n2C)-c2ccccc2CO[C@H]1CN(C)C(=O)c1cc(Cl)cc(Cl)c1	-88*	-2	.	.
Cc1ccc(S(=O)(=O)N(C)C[C@@H]2OCCCC[C@@H](C)Oc3ccc(NC(=O)Nc4cccc5ccccc45)cc3C(=O)N([C@@H](C)CO)C[C@@H]2C)cc1	-82*	2	.	.
Cc1c(NC(=S)NC(=O)COc2ccccc2)cccc1-c1nc2ccccc2s1	.	.	0	.
C[C@@H]1CN([C@@H](C)CO)C(=O)c2cc(NC(=O)Nc3ccc(C(F)(F)F)cc3)ccc2O[C@@H](C)CCCCO[C@@H]1CN(C)C(=O)C1CCCCC1	-78	0	1	102
C[C@H]1CN([C@@H](C)CO)S(=O)(=O)c2ccc(C#Cc3ccccc3F)cc2O[C@H]1CN(C)C(=O)Cc1cccnc1	-83*	-2	16	50
C[C@@H]1CN([C@H](C)CO)S(=O)(=O)c2ccc(-c3ccncc3)cc2O[C@@H]1CN(C)S(=O)(=O)c1ccccc1F	-30	1	0	.
COc1cccc(C#Cc2ccc([C@H]3[C@@H](CO)N4C(=O)CN(C(=O)Cc5ccccc5)C[C@H]34)cc2)c1	-94*	-1	.	.
O=C(CN1CCOCC1)N[C@H]1CC[C@H](CCNC(=O)C2CCC2)O[C@H]1CO	-22	85*	73*	58
Cc1ccc(NC(=O)CC2NC3CCCCC3NC2=O)cc1C (configuration not stated)	.	.	0	.
Cc1cc(Br)ccc1NC(=O)CCCN1C(=O)c2ccccc2C1=O	.	.	1	.
COc1ccc(-c2cc(C(F)(F)F)nc(SCC(=O)Nc3ccc4c(c3)CCC4)n2)cc1OC	.	.	0	.
C[C@@H]1CN([C@H](C)CO)C(=O)c2c(c3ccccc3n2C)-c2ccccc2CO[C@@H]1CN(C)Cc1cccc2c1OCCCO2	-84*	5	.	.
COC(=O)c1c(NC(=O)Cn2cc([N+](=O)[O-])cn2)sc2c1CCCC2	.	.	0	.
COc1ccc(NC(=O)N(C)C[C@H]2OCCCC[C@H](C)Oc3ccc(NC(=O)c4ccccc4)cc3C(=O)N([C@@H](C)CO)C[C@H]2C)cc1	-89*	-1	1	.
CN(C)CC(=O)N1C[C@@H]2N[C@H](C1)C2c1ccc(/C=C/c2ccccc2)cc1 (some centres not stated)	-91*!	-1	.	.
C[C@@H]1CN([C@@H](C)CO)C(=O)c2cccc(NC(=O)c3nc4ccccc4s3)c2O[C@H]1CN(C)C(=O)Nc1ccc(C(F)(F)F)cc1	-90*	-1	1	88

Compound activity as filed in PubChem.
